Key:
[1] = molecular target: Type-1 angiotensin II receptor (Oryctolagus cuniculus) (UniProt P34976); assay: Binding affinity towards Angiotensin receptor from rabbit aorta
[2] = tested on: Rattus norvegicus; assay: Percentage peak pressor response in rat after intravenous administration at a dose of 0.1 mg/kg of the compound.; type: functional
Outline: (§1)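 Male Sprague-Dawley rats (300–400 g), conscious, with arterial (blood pressure) and venous (dosing) catheters. Pressor responses to AII 0.1 μg/kg iv recorded before and after iv compound. Vehicle: saturated NaHCO3 15%, saline 35%, water 50%.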

[3] = tested on: Rattus norvegicus; assay: Percentage peak pressor response in rat after peroral administration at a dose of 0.3 mg/kg of the compound.; type: functional; conditions: route oral
Outline: (§2)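 Conscious male Sprague-Dawley rats (300–400 g) fitted with arterial and venous catheters. Compound given orally as a suspension in 1 N NaOH–0.5% methocel (10:90). Pressor response to AII (0.1 μg/kg iv) measured before and after dosing. Peak inhibition of the AII response is expressed as a percentage at each dose.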

[4] = tested on: Rattus norvegicus; assay: Percentage peak pressor response in rat after peroral administration at a dose of 0.1 mg/kg of the compound.; type: functional; conditions: route oral
Outline: as §2

[5] = tested on: Rattus norvegicus; assay: Percentage peak pressor response in rat after peroral administration at a dose of 0.03 mg/kg of the compound.; type: functional; conditions: route oral
Outline: as §2

[6] = tested on: Rattus norvegicus; assay: Percentage peak pressor response in rat after intravenous administration at a dose of 0.03 mg/kg of the compound.; type: functional
Outline: as §1

[7] = tested on: Rattus norvegicus; assay: Percentage peak pressor response in rat after intravenous administration at a dose of 0.3 mg/kg of the compound.; type: functional
Outline: as §1

[8] = molecular target: Type-1 angiotensin II receptor (Rattus norvegicus) (UniProt P25095); assay: The compound was tested for inhibition of angiotensin II receptor induced pressor response in rat after intravenous administration.
Sequence of Type-1 angiotensin II receptor (Rattus norvegicus) (P25095 whole entry, looked up): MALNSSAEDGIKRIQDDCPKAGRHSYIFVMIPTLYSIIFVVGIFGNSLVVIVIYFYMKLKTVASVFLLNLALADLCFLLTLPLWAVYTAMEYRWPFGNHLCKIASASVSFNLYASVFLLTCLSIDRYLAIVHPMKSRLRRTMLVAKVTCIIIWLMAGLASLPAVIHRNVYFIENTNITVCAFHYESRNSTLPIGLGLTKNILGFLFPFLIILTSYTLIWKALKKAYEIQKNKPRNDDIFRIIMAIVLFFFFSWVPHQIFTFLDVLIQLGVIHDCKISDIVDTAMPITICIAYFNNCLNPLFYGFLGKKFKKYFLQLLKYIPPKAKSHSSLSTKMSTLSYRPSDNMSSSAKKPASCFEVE

Sequence of Type-1 angiotensin II receptor (Oryctolagus cuniculus) (P34976 whole entry, looked up): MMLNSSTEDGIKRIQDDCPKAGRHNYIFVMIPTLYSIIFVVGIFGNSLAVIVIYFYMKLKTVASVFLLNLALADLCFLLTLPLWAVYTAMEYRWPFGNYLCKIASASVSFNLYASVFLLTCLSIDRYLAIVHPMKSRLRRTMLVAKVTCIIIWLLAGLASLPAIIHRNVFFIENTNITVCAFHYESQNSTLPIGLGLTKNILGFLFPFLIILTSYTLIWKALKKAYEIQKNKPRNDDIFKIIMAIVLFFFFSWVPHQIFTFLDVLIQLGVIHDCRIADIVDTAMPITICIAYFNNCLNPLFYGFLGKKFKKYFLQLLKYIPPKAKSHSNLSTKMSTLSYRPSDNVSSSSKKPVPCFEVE

Row | IC50 [1] | ED50 [8] | Compound | other results
1 | 8 nM | – | CCCc1nc2cccnc2n1Cc1ccc(-c2ccccc2-c2nn[nH]n2)cc1 | –
2 | – | – | CCc1nc2c(C)cc(C)nc2n1Cc1ccc(-c2ccccc2-c2nn[nH]n2)cc1 [L-158809] | Peak inhibition [2]: 85%; Peak inhibition [3]: 92%; Peak inhibition [4]: 75%; Peak inhibition [5]: 52%; Peak inhibition [6]: 36%; Peak inhibition [7]: 99%
3 | 0.5 nM | 0.45 mg/kg | CCCCc1nc2c(C)cc(C)nc2n1Cc1ccc(-c2ccccc2-c2nn[nH]n2)cc1 | –
4 | 1 nM | – | CCCc1nc2c(C)ccnc2n1Cc1ccc(-c2ccccc2-c2nn[nH]n2)cc1 | –
5 | 0.3 nM | 0.087 mg/kg | CCCc1nc2c(C)cc(C)nc2n1Cc1ccc(-c2ccccc2-c2nn[nH]n2)cc1 | –
6 | 6 nM | – | CCCCC1=NC(Cl)C(C(=O)O)N1Cc1ccc(-c2ccccc2-c2nn[nH]n2)cc1 (stereo not given) | –
7 | 2 nM | 1 mg/kg | CCCc1nc2ccc(C)nc2n1Cc1ccc(-c2ccccc2-c2nn[nH]n2)cc1 | –

— ChEMBL document CHEMBL1125216, “Potent, orally active imidazo[4,5-b]pyridine-based angiotensin II receptor antagonists” (J Med Chem, 1991)
